Compounds with a hit are over-represented: about 2.5% of the library has one in this group of screens.
SIRT5 block: SIRT5 desuccinylase inhibitors, primary screen, biochemical, fluorescence imaging, single point, set 5. NAD-dependent protein deacylase sirtuin-5, mitochondrial (Homo sapiens), Q9NXA8. Purified SirT5, succinyl-peptide AMC, trypsin-coupled fluorescence. inhibition, % at 15 µM. actives 1.1% (n = 330,000); in the data active means inhibition above about 15%
Target sequence (Q9NXA8 whole entry, looked up): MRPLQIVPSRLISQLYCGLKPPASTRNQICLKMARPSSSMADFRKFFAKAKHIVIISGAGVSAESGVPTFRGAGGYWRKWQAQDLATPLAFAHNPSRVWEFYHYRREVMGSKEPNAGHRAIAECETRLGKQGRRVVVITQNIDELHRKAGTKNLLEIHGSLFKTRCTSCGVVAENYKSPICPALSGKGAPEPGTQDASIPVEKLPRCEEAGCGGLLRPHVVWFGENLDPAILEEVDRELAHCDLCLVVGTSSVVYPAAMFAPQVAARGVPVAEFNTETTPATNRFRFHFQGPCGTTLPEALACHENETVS
miR-122 sensor: miR-122 Renilla sensor signal increase in Huh7, primary screen, miR-122 inhibitor project, cell-based, single point, plate reader; actives 0.3% (n = 340,000); activation (reporter increase), % at 12.5 µM; Huh7 miR-122 Renilla luciferase sensor, 48 h; neutral wells = 0, positive control = 100;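 active means mean replicate activation score at least 90 and every replicate individually at or above 90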;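 further: higher luciferase means less miR-122 activity so hits act as miR-122 inhibitors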
E-sel inducer: E-selectin induction in HUVECs, primary screen, imaging, HUVEC, immunofluorescence imaging, single point | actives 0.37% (n = 260,000) | P16581 | activation, % at 7.58 µM | normalized: neutral wells 0, TNF-alpha wells 100;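 active means mean E-selectin-positive cell signal at least 10% of the positive control, reached in at least 60% of replicates, without over 20% cell loss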
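Test system: HUVEC; input: 3,000 HUVEC/well; measured by: immunofluorescence imaging; read-out: % PE-positive cells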
FGF22 binding-1: binders of human FGF22 protein, primary screen, FGF22 synaptogenesis inhibitor project, biophysical, thermal shift, single point; activity (Tm shift, normalised), % at 9.99 µM; AID 651658, 2012; actives 1.5% (n = 340,000); recombinant FGF22 thermal shift, SYPRO orange fluorescence; percent of sucrose octasulfate shift, DMSO zero;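 active means mean Tm shift, scaled 0 neutral to 100 positive control, at about 1.3% or above, every replicate too, limit read from the data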
S100A4 inh HTS: inhibitors of S100A4-myosin IIA peptide binding, primary screen, biochemical, fluorescence polarization, TAMRA-MyoIIA peptide | Protein S100-A4 (Homo sapiens), P26447 | inhibition, % at 10.7 µM | actives 0.14% (n = 360,000) | AID 652163, 2013;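 active means mean inhibition of at least 70% across replicates, with every replicate also reaching that level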
Target sequence (P26447 whole entry, looked up): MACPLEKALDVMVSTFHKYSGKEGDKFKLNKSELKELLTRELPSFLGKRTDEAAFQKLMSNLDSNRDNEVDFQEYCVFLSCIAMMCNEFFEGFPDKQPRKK
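Test system: S100A4 monomer protein; Medium: HEPES pH 7.2 with CaCl2, KCl, NaCl, DTT, Triton; Probe or stimulus: TAMRA-labelled myosin IIA heavy-chain peptide probe, 5 nM; Doses: one dose per compound; Times: polarization read 5 min after assay mix addition, stable 5–60 min; Benchmarks: neutral control DMSO, positive control TFP.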
FGF22 binding-2: binders of human FGF22 protein, dose response, FGF22 synaptogenesis inhibitor project, biophysical, thermal shift, cherry-pick retest | recombinant FGF22 thermal shift, SYPRO orange fluorescence | thermal shift activity, °C (ΔTm) at 38 µM | shares compounds with FGF22 binding-1 | AID 720646, 2013 | actives 2% (n = 1,000);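 active means fitted rise in melting shift crosses a set limit at or below the top valid dose tested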
SYPRO no-protein: compound-only thermal shift signal without protein, dose response, artefact control for FGF22 binder project, biochemical, cherry-picked samples, RT-PCR instrument. shares compounds with FGF22 binding-1. compound-only SYPRO orange thermal shift counter-screen, no protein. AC50, µM (titrated, usually from 38 µM). actives 2% (n = 1,000);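 active means rising signal whose fitted curve reaches the 0.54 level within the top valid dose, showing a melting point, actives reach about 13 µM in these data; inactive means the rest, including activity in the opposite direction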; further: value is where the raw curve crosses a fixed level and not half-maximal
Starred values were filed as active, the others as inactive; [ ] = another dose, or the depositor's remark.

How did COc1ccc2c3c(n(C)c2c1)[C@@H](CO)N(C(=O)c1ccccc1)CC31CCN(C)CC1 do in these assays?
SIRT5 block: -2; E-sel inducer: 0; FGF22 binding-1: 0; S100A4 inh HTS: -2

How did C[C@@H]1CN([C@@H](C)CO)C(=O)Cc2cc(NC(=O)C3CC3)ccc2O[C@H]1CN(C)Cc1ccc(Cl)c(Cl)c1 do in these assays?
SIRT5 block: 8; miR-122 sensor: -6[16.7 µM]; E-sel inducer: 0; FGF22 binding-1: 3.1*; S100A4 inh HTS: -1; FGF22 binding-2: -0.003; SYPRO no-protein: inactive

What do the screens show for `O=C(C[C@@H]1CC[C@H]2[C@@H](COC[C@@H](O)CN2CC2CCOCC2)O1)NCC1CCCCC1`?
SIRT5 block: -3; miR-122 sensor: 11[16.7 µM]; E-sel inducer: 0; FGF22 binding-1: 7.9*; S100A4 inh HTS: 5; FGF22 binding-2: -0.032; SYPRO no-protein: inactive

How did O=C(C1CCCC1)N1CC(=O)N2[C@H](CO)[C@H](c3ccc(C#CCc4ccccc4)cc3)[C@H]2C1 do in these assays?
SIRT5 block: 0; E-sel inducer: 1; S100A4 inh HTS: -12

What do the screens show for `CN1/C(=C\C(=O)c2cccc([N+](=O)[O-])c2)Sc2ccccc21`?
SIRT5 block: -2; miR-122 sensor: -6; FGF22 binding-1: 2.2*; S100A4 inh HTS: 29; FGF22 binding-2: 0.013; SYPRO no-protein: inactive

Results for C[C@@H]1CN([C@H](C)CO)C(=O)Cc2cc(NC(=O)CCCCCC(=O)Nc3ccccc3N)ccc2O[C@H]1CN(C)S(C)(=O)=O ?
miR-122 sensor: -3[16.7 µM]; E-sel inducer: -5; FGF22 binding-1: 0; S100A4 inh HTS: 4

What do the screens show for `CO[C@@H]1CN(C)C(=O)c2ccc(NC(=O)C3CC3)cc2OC[C@H](C)N(CCC(F)(F)F)C[C@H]1C`?
SIRT5 block: -3; miR-122 sensor: 2[16.7 µM]; E-sel inducer: 0; FGF22 binding-1: 0; S100A4 inh HTS: 8

What do the screens show for `CC(=O)N1[C@@H](CO)[C@@H]2c3ccccc3N(C(=O)c3ccc(F)cc3)C[C@@H]21`?
SIRT5 block: -4; miR-122 sensor: 4[16.7 µM]; E-sel inducer: 0; FGF22 binding-1: 1.8*; S100A4 inh HTS: -26; FGF22 binding-2: 0.11; SYPRO no-protein: inactive

What do the screens show for `COc1ccc(-n2nc(C(=O)NCC(=O)NCC3COc4ccccc4O3)c3ccccc3c2=O)cc1OC` (centres undefined)?
SIRT5 block: 0; miR-122 sensor: -1; S100A4 inh HTS: -4

How did CNC[C@H]1OCCCC[C@H](C)Oc2ccc(NC(=O)C3CCCCC3)cc2C(=O)N([C@@H](C)CO)C[C@@H]1C do in these assays?
SIRT5 block: -1; miR-122 sensor: -4[16.7 µM]; E-sel inducer: 0; FGF22 binding-1: 0; S100A4 inh HTS: -17

How did CCNC(=O)C[C@H]1CC[C@@H]2[C@H](COC[C@H](O)CN2C(=O)C2CCOCC2)O1 do in these assays?
SIRT5 block: 2; miR-122 sensor: -2[16.7 µM]; E-sel inducer: 0; FGF22 binding-1: 27*; S100A4 inh HTS: -17; FGF22 binding-2: 0.056; SYPRO no-protein: inactive

How did CO[C@H]1CN(C)C(=O)c2cc(NC(C)=O)ccc2OC[C@@H](C)N(C(=O)c2ccc(F)cc2)C[C@@H]1C do in these assays?
SIRT5 block: 1; E-sel inducer: 0; FGF22 binding-1: 1; S100A4 inh HTS: -7

What do the screens show for `COc1cccc2sc(NNC(=O)C3COc4ccccc4O3)nc12` (centres undefined)?
SIRT5 block: 1; FGF22 binding-1: 17*; S100A4 inh HTS: 5; FGF22 binding-2: 0.22; SYPRO no-protein: inactive

How did O=[N+]([O-])c1ccc(C2=Nc3cc(Cl)ccc3OC2)cc1 do in these assays?
SIRT5 block: 7; miR-122 sensor: 7; E-sel inducer: 1; FGF22 binding-1: 0; S100A4 inh HTS: -3
